Entries after “also recorded” stand apart in the source; their conditions may differ.
Columns and labels:
[1] = system: MCF-10A mammary epithelial cell line; experiment: Differential Nuclear Staining; assay type: cell-based, human; details: MCF-10A, 72 h exposure, DNS assay
[2] = system: MDA-MB-231 triple-negative breast cancer cell line; experiment: Differential Nuclear Staining; assay type: cell-based, human
[3] = system: Jurkat acute T cell leukemia cell line; experiment: Differential Nuclear Staining; assay type: cell-based, human; details: 48 h exposure, DNS assay
Procedure, shortened: (§1)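 Cells grown in RPMI-1640 with 10% heat-inactivated FBS and penicillin/streptomycin at 37 °C, 5% CO2, then seeded at 10,000/well and left overnight. Test compound given at […] for 48 h, with untreated, 1% v/v DMSO and 1 mM H2O2 controls, at least three technical replicates. Hoechst plus PI (1 μg/mL final) added for the last 2 h. Wells imaged at 4X, live/dead percentages scored, and CC50 derived by linear interpolation.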

[4] = Solubility in the cytotoxicity experiment; assay type: physicochemical; details: could not be examined at concentrations higher than 1 μM; crystals formed
[5] = system: CEM acute lymphoblastic leukemia cell line; experiment: Differential Nuclear Staining; assay type: cell-based, human
Procedure, shortened: as §1

[6] = Differential Nuclear Staining; assay type: cell-based, human; details: human, MCF-10A mammary epithelial cells
Jurkat cells [7] = experiment: Mitochondrial depolarization assay, MitoProbe JC-1; assay type: cell-based, human; details: 5 h; for Cells with depolarized mitochondria: solvent 20.9%
Jurkat cells [8] = experiment: Cell cycle distribution analysis, NIM-DAPI; assay type: cell-based, human; details: 72 h
Jurkat cells [9] = experiment: Reactive oxygen species; assay type: cell-based, human; details: 18 h, CC50 (4.36 μM) and 2x CC50 (8.72 μM) of 6h, H2O2 positive control, vs DMSO
Jurkat cells [10] = experiment: Annexin V-FITC/PI apoptosis assay; assay type: cell-based, human; details: 24 h, CC50 (4.36 μM) and 2x CC50 (8.72 μM), vs vehicle control
[11] = MDA-MB-231, 72 h exposure, DNS assay
[12] = 6h at CC25 (2.18 μM) and CC50 (4.36 μM), vs DMSO

| Compound | CC50 at 72 h [6] | CC50 ([2]; Homo sapiens, MDA-MB-231, 72 h) | CC50 ([3]; Homo sapiens, 48 h) | CC50 ([5]; Homo sapiens, 48 h) | other results |
| --- | --- | --- | --- | --- | --- |
| O=C1Nc2ccccc2C1=Cc1cn(-c2ccccc2)nc1-c1ccccc1 [Compound 6a] |  |  |  |  | CC50 [1]: > 1 µM; CC50 [2, 11]: > 1 µM; CC50 [3]: > 1 µM; Solubility (result in words) [4]: poor solubility; CC50 ([5]; CEM, 48 h exposure, DNS assay): > 1 µM |
| Cc1ccc(-c2nn(-c3ccccc3)cc2C=C2C(=O)Nc3ccccc32)cc1 [Compound 6b, 3-((1-Phenyl-3-(p-tolyl)-1H-pyrazol-4-yl)methylene)indolin-2-one] | > 1 µM | > 1 µM | > 1 µM | > 1 µM | Solubility (result in words) [4]: poor solubility |
| O=C1Nc2ccccc2C1=Cc1cn(-c2ccccc2)nc1-c1ccc([N+](=O)[O-])cc1 [Compound 6c, 3-((3-(4-Nitrophenyl)-1-phenyl-1H-pyrazol-4-yl)methylene)indolin-2-one] | > 20 µM | > 20 µM | > 20 µM | > 20 µM |  |
| COc1ccc(-c2nn(-c3ccccc3)cc2C=C2C(=O)Nc3ccccc32)cc1 [Compound 6d, 3-((3-(4-Methoxyphenyl)-1-phenyl-1H-pyrazol-4-yl)methylene)indolin-2-one] | > 1 µM | > 1 µM | > 1 µM | > 1 µM | Solubility (result in words) [4]: poor solubility |
| O=C1Nc2ccccc2C1=Cc1cn(-c2ccccc2)nc1-c1ccc(Cl)cc1 [Compound 6e, 3-((3-(4-Chlorophenyl)-1-phenyl-1H-pyrazol-4-yl)methylene)indolin-2-one] | > 20 µM | > 20 µM | > 20 µM | > 20 µM |  |
| O=C1Nc2ccccc2C1=Cc1cn(-c2ccccc2)nc1-c1cc2ccccc2oc1=O [Compound 6f, 3-((3-(2-Oxo-2H-chromen-3-yl)-1-phenyl-1H-pyrazol-4-yl)methylene)indolin-2-one] | > 20 µM | > 20 µM | > 20 µM | > 20 µM |  |
| Cc1ccc2c(c1)C(=Cc1cn(-c3ccccc3)nc1-c1ccccc1)C(=O)N2 [Compound 6g, 3-((1,3-diphenyl-1H-pyrazol-4-yl)methylene)-5-methylindolin-2-one] | 13 ± 0.49 µM | > 20 µM | > 20 µM | > 20 µM |  |
| Cc1ccc(-c2nn(-c3ccccc3)cc2C=C2C(=O)Nc3ccc(C)cc32)cc1 [Compound 6h, 5-methyl-3-((3-(1-phenyl)-3-(p-tolyl)-1H-pyrazol-4-yl)methylene)indolin-2-one] |  |  |  |  | Mitochondrial depolarization (result in words) (Jurkat cells [7]; CC50 and 2x CC50): does not cause mitochondrial depolarization; also recorded: No significant increase in cells with depolarized mitochondria; Cells with depolarized mitochondria (Jurkat cells [7]; at 2x CC50, untreated 13.2%): 18.7%; Cells with depolarized mitochondria (Jurkat cells [7]; at CC50, untreated 13.2%): 18.3%; DNA fragmentation (sub G0/G1) (Jurkat cells [8]; [12]): moderate but significant increase in DNA fragmentation (sub G0/G1); also recorded: significant increase in DNA fragmentation (sub G0/G1; A); G0/G1 phase subpopulation (Jurkat cells [8]; [12]): significant cell cycle arrest was seen in the G0/G1 subpopulation; also recorded: cell cycle arrest in the G0/G1 diploid phase; G2/M (tetraploid) phase subpopulation (Jurkat cells [8]; [12]): small but also significant reduction in the G2/M (tetraploid) phase; also recorded: significant decrease in G2/M; CC50 [1]: 14.8 ± 1.48 µM; CC50 [2, 11]: > 20 µM; ROS overproduction/accumulation (Jurkat cells [9]): does not activate ROS overproduction and/or accumulation; also recorded: does not cause ROS accumulation; Phosphatidylserine (PS) externalization / apoptosis (Jurkat cells [10]): induces a significant amount of PS externalization in a dose-response trend; also recorded: induced significant PS externalization; CC50 [3]: 4.36 ± 0.2 µM; CC50 ([5]; CEM, 48 h exposure, DNS assay): 7.14 ± 0.92 µM |
| COc1ccc(-c2nn(-c3ccccc3)cc2C=C2C(=O)Nc3ccc(C)cc32)cc1 [Compound 6i, 3-((3-(4-methoxyphenyl)-1-phenyl-1H-pyrazol-4-yl)methylene)-5-methylindolin-2-one] | 9.37 ± 0.42 µM | > 20 µM | > 20 µM | > 20 µM |  |
| Cc1ccc2c(c1)C(=Cc1cn(-c3ccccc3)nc1-c1ccc(Cl)cc1)C(=O)N2 [Compound 6j, 3-((3-(4-chlorophenyl)-1-phenyl-1H-pyrazol-4-yl)methylene)-5-methylindolin-2-one] | 8.59 ± 0.31 µM | > 20 µM |  | 7.66 ± 0.19 µM |  |
| Cc1ccc2c(c1)C(=Cc1cn(-c3ccccc3)nc1-c1cc3ccccc3oc1=O)C(=O)N2 [Compound 6k, 5-methyl-3-((3-(2-oxo-2H-chromen-3-yl)-1-phenyl-1H-pyrazol-4-yl)methylene)indolin-2-one] | > 20 µM | > 20 µM | > 20 µM | > 20 µM |  |
| OO [Compound H2O2, H2O2, reference compound] |  |  |  |  | DNA fragmentation (sub G0/G1) (Jurkat cells [8]; [12]): moderate but significant increase in DNA fragmentation (sub G0/G1); ROS overproduction/accumulation (Jurkat cells [9]): displayed the highest amount of accumulated ROS |
| COc1cc([C@@H]2c3cc4c(cc3[C@@H](O[C@@H]3O[C@@H]5CO[C@@H](C)O[C@H]5[C@H](O)[C@H]3O)[C@H]3COC(=O)[C@H]23)OCO4)cc(OC)c1O [etoposide, reference compound] |  |  |  |  | DNA fragmentation (sub G0/G1) (Jurkat cells [8]; [12]): moderate but significant increase in DNA fragmentation (sub G0/G1); S hyperdiploid phase subpopulation (Jurkat cells [8]; control): significant arrest in the S hyperdiploid phase |
